Data published in ChEMBL document CHEMBL2311438, “Synthesis and biological evaluation of 4-hydroxy-4-(4-methoxyphenyl)-substituted proline and pyrrolidin-2-ylacetic acid derivatives as GABA uptake inhibitors” (Bioorg Med Chem, 2013).

How the values were obtained:
Sus scrofa [1] = organism: Sus scrofa; assay: Inhibition of GAT3-mediated [3H]GABA uptake in porcine brain stem membrane fraction 2C assessed as remaining GABA uptake activity preincubated at 100 uM for 10 mins by scintillation counting; type: cell membranes
Summary of the method: (§1)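 Preliminary single-concentration screen giving percent remaining GABA uptake. Membranes were preincubated with compound for 10 min at 37 °C in Tris-HCl pH 7.2 saline with glucose. Then 50 nM [³H]GABA plus unlabelled GABA was added for 4 min at 37 °C. Filtration harvest onto NaCl-presoaked glass-fibre filters, saline washes, liquid scintillation counting. IC50 pursued only when uptake fell below 50%.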

[2] = Inhibition of GAT3-mediated [3H]GABA uptake in porcine brain stem membrane fraction 2C compound preincubated for 10 mins by scintillation counting; type: cell membranes, Sus scrofa
Summary of the method: (§2)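 50 nM [³H]GABA plus unlabelled GABA added, then 4 min at 37 °C. Stopped by filtration through glass-fibre filters presoaked in 0.9% NaCl, washed, scintillation counted. Triplicate; IC50 as mean ± SEM.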

[3] = Inhibition of GAT1-mediated [3H]GABA uptake in porcine frontal cortex membrane fraction 2B compound preincubated for 10 mins by scintillation counting; type: cell membranes, Sus scrofa; summary of the method: as §2
[4] = Inhibition of GAT3-mediated [3H]GABA uptake in bovine brain stem membrane fraction 2C compound preincubated for 10 mins by scintillation counting; type: cell membranes, Bos taurus; summary of the method: as §2
[5] = Inhibition of GAT1-mediated [3H]GABA uptake in bovine frontal cortex membrane fraction 2B compound preincubated for 10 mins by scintillation counting; type: cell membranes, Bos taurus; summary of the method: as §2
Sus scrofa [6] = organism: Sus scrofa; assay: Inhibition of GAT1-mediated [3H]GABA uptake in porcine frontal cortex membrane fraction 2B assessed as remaining GABA uptake activity preincubated at 100 uM for 10 mins by scintillation counting; type: cell membranes; summary of the method: as §1
Bos taurus [7] = organism: Bos taurus; assay: Inhibition of GAT3-mediated [3H]GABA uptake in calf brain stem membrane fraction 2C assessed as remaining GABA uptake activity preincubated at 100 uM for 10 mins by scintillation counting; type: cell membranes; summary of the method: as §1
[8] = Inhibition of GAT3-mediated [3H]GABA uptake in calf brain stem membrane fraction 2C compound preincubated for 10 mins by scintillation counting; type: cell membranes, Bos taurus; summary of the method: as §2
Bos taurus [9] = organism: Bos taurus; assay: Inhibition of GAT1-mediated [3H]GABA uptake in calf frontal cortex membrane fraction 2B assessed as remaining GABA uptake activity preincubated at 100 uM for 10 mins by scintillation counting; type: cell membranes; summary of the method: as §1
[10] = Inhibition of GAT1-mediated [3H]GABA uptake in calf frontal cortex membrane fraction 2B compound preincubated for 10 mins by scintillation counting; type: cell membranes, Bos taurus; summary of the method: as §2
Bos taurus [11] = organism: Bos taurus; assay: Inhibition of GAT3-mediated [3H]GABA uptake in bovine brain stem membrane fraction 2C assessed as remaining GABA uptake activity preincubated at 100 uM for 10 mins by scintillation counting; type: cell membranes; summary of the method: as §1
Bos taurus [12] = organism: Bos taurus; assay: Inhibition of GAT1-mediated [3H]GABA uptake in bovine frontal cortex membrane fraction 2B assessed as remaining GABA uptake activity preincubated at 100 uM for 10 mins by scintillation counting; type: cell membranes; summary of the method: as §1

Row | Activity (Sus scrofa [1]) [%] | IC50 [2] [µM] | IC50 [3] [µM] | Activity (Sus scrofa [6]) [%] | Compound | other results
1 | > 50 | > 100 | 114 |  | COc1ccc([C@@]2(O)C[C@H](CC(=O)O)N(CCC=C(c3sccc3C)c3sccc3C)C2)cc1 | 
2 |  |  |  |  | COc1ccc(C(OCCN2C[C@@](O)(c3ccc(OC)cc3)C[C@H]2C(=O)O)(c2ccc(OC)cc2)c2ccc(OC)cc2)cc1 | IC50 [4]: 63.3 µM; IC50 [5]: 68.1 µM
3 | > 50 | > 100 | > 100 | > 50 | COc1ccc([C@]2(O)CN[C@@H](C(=O)O)C2)cc1 | 
4 |  |  |  |  | COc1ccc([C@@]2(O)C[C@H](C(=O)O)N(CCC=C(c3ccccc3)c3ccccc3)C2)cc1 | Activity (Bos taurus [7]): > 50%; IC50 [8]: > 100 µM; Activity (Bos taurus [9]): > 50%; IC50 [10]: > 100 µM
5 |  | 65.4 | 64.5 |  | COc1ccc(C(OCCN2C[C@](O)(c3ccc(OC)cc3)C[C@@H]2CC(=O)O)(c2ccc(OC)cc2)c2ccc(OC)cc2)cc1 | 
6 | > 50 | > 100 | > 100 | > 50 | COc1ccc([C@]2(O)C[C@H](CC(=O)O)N(CCC=C(c3sccc3C)c3sccc3C)C2)cc1 | 
7 | > 50 | > 100 | > 100 | > 50 | COc1ccc([C@@]2(O)CN[C@H](CC(=O)O)C2)cc1 | 
8 |  | 66.7 | 48.4 |  | COc1ccc(C(OCCN2C[C@](O)(c3ccc(OC)cc3)C[C@H]2CC(=O)O)(c2ccc(OC)cc2)c2ccc(OC)cc2)cc1 | 
9 |  |  |  |  | COc1ccc(C(OCCN2C[C@](O)(c3ccc(OC)cc3)C[C@H]2C(=O)O)(c2ccc(OC)cc2)c2ccc(OC)cc2)cc1 | IC50 [4]: 29.7 µM; IC50 [5]: 45.1 µM
10 |  |  |  |  | COc1ccc([C@@]2(O)C[C@@H](C(=O)O)N(CCC=C(c3ccccc3)c3ccccc3)C2)cc1 | Activity (Bos taurus [11]): > 50%; IC50 [4]: > 100 µM; Activity (Bos taurus [12]): > 50%; IC50 [5]: > 100 µM
11 |  |  |  |  | COc1ccc([C@]2(O)C[C@H](C(=O)O)N(CCC=C(c3ccccc3)c3ccccc3)C2)cc1 | Activity (Bos taurus [7]): > 50%; IC50 [8]: > 100 µM; Activity (Bos taurus [9]): > 50%; IC50 [10]: > 100 µM
12 |  | 124 | > 100 | > 50 | COc1ccc([C@]2(O)C[C@@H](CC(=O)O)N(CCC=C(c3sccc3C)c3sccc3C)C2)cc1 | 
13 |  | 38 | 56 |  | COc1ccc(C(OCCN2C[C@@](O)(c3ccc(OC)cc3)C[C@@H]2C(=O)O)(c2ccc(OC)cc2)c2ccc(OC)cc2)cc1 | 
14 |  | 66.1 | 59.2 |  | COc1ccc(C(OCCN2C[C@@](O)(c3ccc(OC)cc3)C[C@@H]2CC(=O)O)(c2ccc(OC)cc2)c2ccc(OC)cc2)cc1 | 
15 |  |  |  |  | COc1ccc([C@]2(O)C[C@@H](C(=O)O)N(CCC=C(c3ccccc3)c3ccccc3)C2)cc1 | IC50 [4]: 237 µM; Activity (Bos taurus [12]): > 50%; IC50 [5]: > 100 µM
16 |  |  | 71 |  | COc1ccc(C(OCCN2C[C@](O)(c3ccc(OC)cc3)C[C@@H]2C(=O)O)(c2ccc(OC)cc2)c2ccc(OC)cc2)cc1 | Activity (Bos taurus [11]): > 50%; IC50 [4]: > 100 µM
17 | > 50 | > 100 | > 100 | > 50 | COc1ccc([C@@]2(O)CN[C@H](C(=O)O)C2)cc1 | 
18 |  | 78.9 | 75.2 |  | COc1ccc(C(OCCN2C[C@@](O)(c3ccc(OC)cc3)C[C@H]2CC(=O)O)(c2ccc(OC)cc2)c2ccc(OC)cc2)cc1 | 
19 | > 50 | > 100 | > 100 | > 50 | COc1ccc([C@]2(O)CN[C@@H](CC(=O)O)C2)cc1 | 
20 |  | 122 | > 100 | > 50 | COc1ccc([C@@]2(O)C[C@@H](CC(=O)O)N(CCC=C(c3sccc3C)c3sccc3C)C2)cc1 | 
